Results taken from PMC2932756 (Chemico-biological interactions, 2010).

Assays:
SK-MEL-28 melanoma cells [1] = test: MTT cell viability assay, IC50; assay type: cell-based, human
tyrosinase [2] = test: Tyrosinase mediated GSH depletion assay; assay type: biochemical, Mushroom
[3] = Partition coefficient, distribution coefficient and water solubility; conditions: pH 7.4
tyrosinase [4] = test: Rate of AA and NADH oxidation by tyrosinase/O2; assay type: biochemical, Mushroom
B16-F10 melanoma cells = test: MTT cell viability assay, B16-F10; assay type: cell-based, murine; conditions: CAPE 15 μM, 48 h
Procedure, shortened: (§1)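 24-well plates, 40,000 cells/well (SK-MEL-5 4,000/well) in 400 μL medium with 10% FBS, 24 h adhesion. Media: MEM Alpha for SK-MEL-5, MeWo and C32; DMEM for B16-F0 and B16-F10; McCoy's 5A for Saos-2; Leibovitz's L-15 for SW-620; RPMI for PC-3. Test compound 15 μM for 48 h; MTT 4 h, DMSO solubilisation for 2 h in the dark, A570. Viability relative to each line's untreated control.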

MeWo melanoma cells = test: MTT cell viability assay, MeWo; assay type: cell-based, human; conditions: CAPE 15 μM, 48 h
Procedure, shortened: as §1

[5] = system: amelanotic SK-MEL-24 cells; test: MTT cell viability assay, SK-MEL-24; assay type: cell-based, human; conditions: CAPE 15 μM, 48 h
amelanotic C32 cells = test: MTT cell viability assay, C32; assay type: cell-based, human; conditions: CAPE 15 μM, 48 h
Procedure, shortened: as §1

[6] = system: colorectal adenocarcinoma (SW-620) cells; test: MTT cell viability assay, SW-620; assay type: cell-based, human; conditions: CAPE 15 μM, 48 h
Procedure, shortened: as §1

[7] = system: osteosarcoma (Saos-2) cells; test: MTT cell viability assay, Saos-2; assay type: cell-based, human; conditions: CAPE 15 μM, 48 h
Procedure, shortened: as §1

prostate (PC-3) cells = test: MTT cell viability assay, PC-3; assay type: cell-based, human; conditions: CAPE 15 μM, 48 h
Procedure, shortened: as §1

SK-MEL-28 cells [8] = test: MTT assay in tyrosinase shRNA transfected SK-MEL-28 cells; assay type: cell-based, human; conditions: CAPE 15 μM, 48 h
Procedure, shortened: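 SK-MEL-28 cells seeded at 160,000/well in 6-well plates; after 24 h transfected with tyrosinase shRNA clone (FuGENE6). 24 h later, untransfected, tyrosinase-shRNA and non-specific shRNA cells given test compound 15 μM for a further 48 h. Viability by MTT: 4 h with dye, DMSO solubilisation for 2 h at room temperature in the dark, A570. Three experiments averaged.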

[9] = system: amelanotic C32 melanoma cells; test: Reactive oxygen species; assay type: cell-based, human; conditions: CAPE 15-300 μM
Procedure, shortened: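 Cells seeded at 40,000/well in black 96-well plates, 24 h at 37 °C. Medium replaced with 2′,7′-dichlorofluorescein diacetate, then test compound added; fluorescence read from the moment of addition (ex 485, em 535 nm). In SK-MEL-28 only: dicoumarol 10 μM, 1-bromoheptane 75 μM, cyclosporin A 15 μM or trifluoperazine 15 μM included. Six replicates averaged.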

SK-MEL-28 cells [10] = test: Mitochondrial membrane potential; assay type: cell-based, human
Procedure, shortened: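 SK-MEL-28 cells seeded at 160,000/well in 6-well plates in MEM and left overnight; cyclosporin A 15 μM or ethylenediamine 1 mM added 24 h before test compound (15-50 μM; controls 1% DMSO). After 48 h, TMRM added for 30 min at 37 °C in the dark. Cells detached with versene, pelleted, resuspended in PBS. Flow cytometry on 10,000 events; arithmetic mean fluorescence, triplicates.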

SK-MEL-28 melanoma cells [11] = test: Apoptosis assay; assay type: cell-based, human; conditions: CAPE 15 μM, 48 h
Procedure, shortened: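 SK-MEL-28 cells seeded at 160,000/well in 6-well plates in MEM and left overnight to attach; some wells transfected with tyrosinase shRNA3 or non-specific shRNA for 24 h. Treated with test compound 15 μM (controls 1% DMSO) for 48 h. Cells detached with versene, washed in PBS, pelleted, stained with annexin V-FITC plus PI in binding buffer for 15 min. Flow cytometry on 10,000 events; annexin+ cells (PI− or PI+) counted apoptotic; triplicates.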

[12] = system: melanocytic SK-MEL-28 cells; test: Intracellular GSH measurement, SK-MEL-28; assay type: cell-based, human; conditions: 2 h
Procedure, shortened: (§2)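 Cells from 90-95% confluent cultures seeded at 1 million cells/mL in MEM Alpha with 10% FBS in 24-well plates, 3 h at 37 °C, then given 1 mL medium with test compound (15-200 μM) for 1, 2 or 3 h. Detached with trypsin-EDTA, lysed with 3% sulphosalicylic acid, spun at 14,000 rpm and 4 °C for 10 min; supernatant diluted 10-fold. GSH by DTNB/NADPH (0.3 mM)/GSSG reductase recycling, A405 every 30 s over 4 min.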

[13] = system: amelanotic C32 melanoma cells; test: Intracellular GSH measurement, C32; assay type: cell-based, human; conditions: 2 h
Procedure, shortened: as §2

[14] = UV-VIS spectroscopy, stability of CAPE alone in solution; assay type: physicochemical; conditions: CAPE 100 μM alone, phosphate buffer pH 7.4
Procedure, shortened: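 Test compound 100 μM alone in 0.1 M phosphate buffer, pH 7.4, containing 1 mM DETAPAC; UV-visible spectrum recorded as the no-enzyme control for spectra of enzymatic oxidation, which were taken every two minutes.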

oral cancer cells = conditions: read-out: IC50, cytotoxicity; 48 h; cited from earlier work
[15] = system: human leukemia HL-60 cells; conditions: read-out: IC50, growth arrest; 48 h; cited from earlier work
[16] = system: CYP2E1 induced rat liver microsomes; test: GSH depletion by rat liver P450 microsomal preparation/NADPH/O2; conditions: CYP2E1 pyrazole induced microsomes, 2 h incubation

## O=C(/C=C/c1ccc(O)c(O)c1)OCCc1ccccc1 [CAPE, Caffeic Acid Phenylethyl Ester]
SK-MEL-28 melanoma cells [1]; MTT assay, 48 h incubation
  LD50 (day 2) SK-MEL-28 / IC50 (48 h): 15 µM
SK-MEL-28 melanoma cells [1]; SK-MEL-28
  toxicity relative to caffeic acid, based on IC50 (48 h): 153 fold
Tyrosinase [2]; 100 μM phenolic agent, 200 μM GSH, tyrosinase/O2, 37 °C, 2 h
  Tyrosinase GSH depletion (2 h): 82±6%
Tyrosinase [2]; 2 h incubation
  GSH depleted per mole of CAPE, tyrosinase/O2: 0.8 mole GSH per mole of CAPE
[3]
  ionized at physiological pH: not significantly ionized
  lipid solubility relative to caffeic acid (antilog LogD): 40,000 fold
Tyrosinase [4]; CAPE 100 μM, tyrosinase 5 U/mL, NADH 200 μM, pH 7.4
  Rate of NADH oxidation by tyrosinase/O2: 10 nM (AA and NADH depletion)/CAPE (μM)/tyrosinase (U/mL)/min
Tyrosinase [4]; with GSH 200 μM
  Rate of NADH oxidation by tyrosinase/O2 in the presence of GSH: 0.08 nM GSH depletion/CAPE (μM)/tyrosinase (U/mL)/min
B16-F10 melanoma cells
  cell viability: 60±4%
MeWo melanoma cells
  cell viability: 51±6%
[5]
  cell viability: 81±7%
Amelanotic C32 cells
  cell viability: 86±4%
[6]
  cell viability: 89±3%
[7]
  cell viability: 90±6%
Prostate (PC-3) cells
  cell viability: 88±3%
SK-MEL-28 cells [8]
  cell viability, tyrosinase shRNA transfected cells: 87±5%
  cell viability, untransfected cells: 43±6%
[9]
  ROS formation: no significant ROS was formed
SK-MEL-28 cells [10]; CAPE 15 μM
  decrease in mitochondrial membrane potential: 17±1%
SK-MEL-28 cells [10]; CAPE 15 μM + CS 15 μM
  decrease in mitochondrial membrane potential in the presence of CS: 8±1%
SK-MEL-28 cells [10]; CAPE 15 μM + ethylenediamine 1 mM
  decrease in mitochondrial membrane potential in the presence of ethylenediamine: 4±1%
SK-MEL-28 cells [10]; CAPE 30 μM
  decrease in mitochondrial membrane potential: 20±2%
SK-MEL-28 cells [10]; CAPE 30 μM + CS 15 μM
  decrease in mitochondrial membrane potential in the presence of CS: 12±1%
SK-MEL-28 cells [10]; CAPE 30 μM + ethylenediamine 1 mM
  decrease in mitochondrial membrane potential in the presence of ethylenediamine: 10±1%
SK-MEL-28 melanoma cells [11]
  apoptotic cell death: 12.5±0.7%
  increase in apoptotic cell death in comparison to untreated control cells: 2.5 fold
[12]; CAPE 15 μM
  intracellular GSH depleted: 11±4%
[12]; CAPE 50 μM
  intracellular GSH depleted: 19±2%
[12]; CAPE 100 μM
  intracellular GSH depleted: 26±1%
[12]; CAPE 200 μM
  intracellular GSH depleted: 54±1%
[13]; CAPE 15 μM
  intracellular GSH depleted: 3±2%
[13]; CAPE 50 μM
  intracellular GSH depleted: 10±2%
[13]; CAPE 100 μM
  intracellular GSH depleted: 13±3%
[13]; CAPE 200 μM
  intracellular GSH depleted: 24±2%
[14]
  stability of spectrum in solution (auto-oxidation): stable
Oral cancer cells
  IC50: 75 µM
[15]
  IC50: 2.5 µM
[16]
  GSH depleted per mole of CAPE, rat liver microsomes: 0.5 mole GSH per one mole of CAPE
